Experimental data as given in ChEMBL document CHEMBL5329156, “Discovery and development of novel substituted monohydrazides as potent antifungal agents” (RSC Med Chem, 2023).
Values after ≈ are worked out from the molar mass of the structure shown.

Experiments:
Candida albicans [1] = test: Antifungal activity against Candida albicans ATCC 10231 assessed as fungal growth inhibition by double dilution method; assay type: functional
Procedure, shortened: (§1)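 Broth microdilution after CLSI M27-A3/M38-A2 with minor changes. Single colony grown overnight in YPD at 35 °C, 200 rpm. Compound final range 0.06-31.3 µg/mL; incubated 48 h at 35 °C.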

Candida albicans [2] = test: Antifungal activity against Candida albicans ATCC 64124 assessed as fungal growth inhibition by double dilution method; assay type: functional
Procedure, shortened: (§2)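 Broth microdilution after CLSI M27-A3/M38-A2 with minor modifications. A single colony was grown overnight in YPD at 35 °C with shaking at 200 rpm. Cells were mixed 1:1 with compound (final 0.06-31.3 µg/mL, from DMSO stocks) and incubated 48 h at 35 °C.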

Candida albicans [3] = test: Antifungal activity against itraconazole/fluconazole susceptible Candida albicans ATCC MYA-2876 assessed as fungal growth inhibition by double dilution method; assay type: functional; procedure, shortened: as §2
Candida albicans [4] = test: Antifungal activity against itraconazole/fluconazole resistant Candida albicans ATCC 90819 assessed as fungal growth inhibition by double dilution method; assay type: functional; procedure, shortened: as §2
Candida albicans [5] = test: Antifungal activity against itraconazole/fluconazole susceptible Candida albicans ATCC MYA-2310 assessed as fungal growth inhibition by double dilution method; assay type: functional; procedure, shortened: as §2
Candida albicans [6] = test: Antifungal activity against itraconazole/fluconazole resistant Candida albicans ATCC MYA-1237 assessed as fungal growth inhibition by double dilution method; assay type: functional; procedure, shortened: as §2
Candida albicans [7] = test: Antifungal activity against itraconazole/fluconazole resistant Candida albicans ATCC MYA-1003 assessed as fungal growth inhibition by double dilution method; assay type: functional; procedure, shortened: as §2
Nakaseomyces glabratus [8] = test: Antifungal activity against Candida glabrata ATCC 2001 assessed as fungal growth inhibition by double dilution method; assay type: functional; procedure, shortened: as §1
Pichia kudriavzevii [9] = test: Antifungal activity against Pichia kudriavzevii ATCC 6258 assessed as fungal growth inhibition by double dilution method; assay type: functional; procedure, shortened: as §1
Nakaseomyces glabratus [10] = test: Antifungal activity against Candida glabrata ATCC 22019 assessed as fungal growth inhibition by double dilution method; assay type: functional; procedure, shortened: as §1
[Candida] auris [11] = Antifungal activity against Candida auris AR Bank # 0384 assessed as fungal growth inhibition by double dilution method; assay type: functional; details: Candidozyma auris; procedure, shortened: as §1
[Candida] auris [12] = Antifungal activity against Candida auris AR Bank # 0390 assessed as fungal growth inhibition by double dilution method; assay type: functional; details: Candidozyma auris; procedure, shortened: as §1
Cryptococcus neoformans = test: Antifungal activity against Cryptococcus neoformans ATCC MYA-895 assessed as fungal growth inhibition by double dilution method; assay type: functional; procedure, shortened: as §1
Aspergillus terreus = test: Antifungal activity against Aspergillus terreus ATCC MYA-3633 assessed as fungal growth inhibition by double dilution method; assay type: functional
Aspergillus fumigatus [13] = test: Antifungal activity against Aspergillus fumigatus NRRL 163 assessed as fungal growth inhibition by double dilution method; assay type: functional
Aspergillus flavus = test: Antifungal activity against Aspergillus flavus ATCC MYA-3631 assessed as fungal growth inhibition by double dilution method; assay type: functional
Aspergillus nidulans = test: Antifungal activity against Aspergillus nidulans ATCC 38163 assessed as fungal growth inhibition by double dilution method; assay type: functional
Aspergillus fumigatus [14] = test: Antifungal activity against Aspergillus fumigatus NRRL 5109 assessed as fungal growth inhibition by double dilution method; assay type: functional
Aspergillus fumigatus [15] = test: Antifungal activity against Aspergillus fumigatus NRRL 6113 assessed as fungal growth inhibition by double dilution method; assay type: functional
[Candida] auris [16] = Antifungal activity against Candida auris AR Bank # 381 assessed as fungal growth inhibition by double dilution method; assay type: functional; details: Candidozyma auris; procedure, shortened: as §1
[Candida] auris [17] = Antifungal activity against Candida auris AR Bank # 382 assessed as fungal growth inhibition by double dilution method; assay type: functional; details: Candidozyma auris; procedure, shortened: as §1
[Candida] auris [18] = Antifungal activity against Candida auris AR Bank # 383 assessed as fungal growth inhibition by double dilution method; assay type: functional; details: Candidozyma auris; procedure, shortened: as §1
[Candida] auris [19] = Antifungal activity against Candida auris AR Bank # 384 assessed as fungal growth inhibition by double dilution method; assay type: functional; details: Candidozyma auris; procedure, shortened: as §1
[Candida] auris [20] = Antifungal activity against Candida auris AR Bank # 385 assessed as fungal growth inhibition by double dilution method; assay type: functional; details: Candidozyma auris; procedure, shortened: as §1
[Candida] auris [21] = Antifungal activity against Candida auris AR Bank # 386 assessed as fungal growth inhibition by double dilution method; assay type: functional; details: Candidozyma auris; procedure, shortened: as §1
[Candida] auris [22] = Antifungal activity against Candida auris AR Bank # 387 assessed as fungal growth inhibition by double dilution method; assay type: functional; details: Candidozyma auris; procedure, shortened: as §1
[Candida] auris [23] = Antifungal activity against Candida auris AR Bank # 388 assessed as fungal growth inhibition by double dilution method; assay type: functional; details: Candidozyma auris; procedure, shortened: as §1
[Candida] auris [24] = Antifungal activity against Candida auris AR Bank # 389 assessed as fungal growth inhibition by double dilution method; assay type: functional; details: Candidozyma auris; procedure, shortened: as §1
[Candida] auris [25] = Antifungal activity against Candida auris AR Bank # 390 assessed as fungal growth inhibition by double dilution method; assay type: functional; details: Candidozyma auris; procedure, shortened: as §1
Candida duobushaemulonii [26] = test: Antifungal activity against Candida duobushaemulonii AR Bank # 391 assessed as fungal growth inhibition by double dilution method; assay type: functional; details: Candidozyma duobushaemuli; procedure, shortened: as §1
Candida duobushaemulonii [27] = test: Antifungal activity against Candida duobushaemulonii AR Bank # 392 assessed as fungal growth inhibition by double dilution method; assay type: functional; details: Candidozyma duobushaemuli; procedure, shortened: as §1
[Candida] haemuloni [28] = Antifungal activity against Candida haemulonii AR Bank # 393 assessed as fungal growth inhibition by double dilution method; assay type: functional; details: Candidozyma haemuli; procedure, shortened: as §1
Candida duobushaemulonii [29] = test: Antifungal activity against Candida duobushaemulonii AR Bank # 394 assessed as fungal growth inhibition by double dilution method; assay type: functional; details: Candidozyma duobushaemuli; procedure, shortened: as §1
[Candida] haemuloni [30] = Antifungal activity against Candida haemulonii AR Bank # 395 assessed as fungal growth inhibition by double dilution method; assay type: functional; details: Candidozyma haemuli; procedure, shortened: as §1
Kodamaea ohmeri = test: Antifungal activity against Kodamaea ohmeri AR Bank # 396 assessed as fungal growth inhibition by double dilution method; assay type: functional; procedure, shortened: as §1
Pichia kudriavzevii [31] = test: Antifungal activity against Pichia kudriavzevii AR Bank # 397 assessed as fungal growth inhibition by double dilution method; assay type: functional; procedure, shortened: as §1
Clavispora lusitaniae = test: Antifungal activity against Clavispora lusitaniae AR Bank # 398 assessed as fungal growth inhibition by double dilution method; assay type: functional; procedure, shortened: as §1
Saccharomyces cerevisiae [32] = test: Antifungal activity against Saccharomyces cerevisiae AR Bank # 399 assessed as fungal growth inhibition by double dilution method; assay type: functional; procedure, shortened: as §1
Saccharomyces cerevisiae [33] = test: Antifungal activity against Saccharomyces cerevisiae AR Bank # 400 assessed as fungal growth inhibition by double dilution method; assay type: functional; procedure, shortened: as §1
J774.A1 = test: Cytotoxicity against J774A.1 cells assessed as reduction in cell viability at 31.3 microg/ml; assay type: toxicity, cell-based; details: mouse, dose 31.3 µg/ml
Procedure, shortened: (§3)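 Cells in DMEM with 10% FBS and 1% Pen/Strep, seeded at 10,000 cells/well and held overnight at 37 °C, 5% CO2. Compounds added at final 31.3-0.12 µg/mL (0.05% DMSO vehicle) for 24 h. Resazurin then added for 6 h; fluorescence read at ex 560/em 590. Triton X-100 1% as positive control; values normalized to vehicle. Run in quadruplicate.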

HEK293 = test: Cytotoxicity against human HEK-293 cells assessed as reduction in cell viability at 31.3 microg/ml; assay type: toxicity, cell-based; details: dose 31.3 µg/ml; procedure, shortened: as §3

Compound: C[C@@H]1[C@H](O)[C@@H](C)/C=C/C=C/C=C/C=C/C=C/C=C/C=C/[C@H](O[C@@H]2O[C@H](C)[C@@H](O)[C@H](N)[C@@H]2O)C[C@@H]2O[C@](O)(C[C@@H](O)C[C@@H](O)[C@H](O)CC[C@@H](O)C[C@@H](O)CC(=O)O[C@H]1C)C[C@H](O)[C@H]2C(=O)O [AMPHOTERICIN B]
- MIC (Candida albicans [1]): 1.95 mg/L (≈ 2.11 µM)
- MIC (Candida albicans [2]): 1.95 mg/L (≈ 2.11 µM)
- MIC (Candida albicans [3]): 1.95 mg/L (≈ 2.11 µM)
- MIC (Candida albicans [4]): 0.98 mg/L (≈ 1.06 µM)
- MIC (Candida albicans [5]): 0.98 mg/L (≈ 1.06 µM)
- MIC (Candida albicans [6]): 1.95 mg/L (≈ 2.11 µM)
- MIC (Candida albicans [7]): 0.98 mg/L (≈ 1.06 µM)
- MIC (Nakaseomyces glabratus [8]): 0.98 mg/L (≈ 1.06 µM)
- MIC (Pichia kudriavzevii [9]): 0.98 mg/L (≈ 1.06 µM)
- MIC (Nakaseomyces glabratus [10]): 0.98 mg/L (≈ 1.06 µM)
- MIC ([Candida] auris [11]): 1.95 mg/L (≈ 2.11 µM)
- MIC ([Candida] auris [12]): 1.95 mg/L (≈ 2.11 µM)
- MIC (Cryptococcus neoformans): 7.8 mg/L (≈ 8.44 µM)
- MIC (Aspergillus terreus): 3.9 mg/L (≈ 4.22 µM)
- MIC (Aspergillus fumigatus [13]): 0.98 mg/L (≈ 1.06 µM)
- MIC (Aspergillus flavus): 31.3 mg/L (≈ 33.9 µM)
- MIC (Aspergillus nidulans): 15.6 mg/L (≈ 16.9 µM)
- MIC (Aspergillus fumigatus [14]): 0.98 mg/L (≈ 1.06 µM)
- MIC (Aspergillus fumigatus [15]): 1.95 mg/L (≈ 2.11 µM)
- MIC ([Candida] auris [16]): 0.98 mg/L (≈ 1.06 µM)
- MIC ([Candida] auris [17]): 0.98 mg/L (≈ 1.06 µM)
- MIC ([Candida] auris [18]): 1.95 mg/L (≈ 2.11 µM)
- MIC ([Candida] auris [19]): 1.95 mg/L (≈ 2.11 µM)
- MIC ([Candida] auris [20]): 1.95 mg/L (≈ 2.11 µM)
- MIC ([Candida] auris [21]): 0.98 mg/L (≈ 1.06 µM)
- MIC ([Candida] auris [22]): 0.98 mg/L (≈ 1.06 µM)
- MIC ([Candida] auris [23]): 1.95 mg/L (≈ 2.11 µM)
- MIC ([Candida] auris [24]): 1.95 mg/L (≈ 2.11 µM)
- MIC ([Candida] auris [25]): 1.95 mg/L (≈ 2.11 µM)
- MIC (Candida duobushaemulonii [26]): 7.8 mg/L (≈ 8.44 µM)
- MIC (Candida duobushaemulonii [27]): 7.8 mg/L (≈ 8.44 µM)
- MIC ([Candida] haemuloni [28]): 15.6 mg/L (≈ 16.9 µM)
- MIC (Candida duobushaemulonii [29]): 0.98 mg/L (≈ 1.06 µM)
- MIC ([Candida] haemuloni [30]): 3.9 mg/L (≈ 4.22 µM)
- MIC (Kodamaea ohmeri): 1.95 mg/L (≈ 2.11 µM)
- MIC (Pichia kudriavzevii [31]): 0.49 mg/L (≈ 0.53 µM)
- MIC (Clavispora lusitaniae): 3.9 mg/L (≈ 4.22 µM)
- MIC (Saccharomyces cerevisiae [32]): 15.6 mg/L (≈ 16.9 µM)
- MIC (Saccharomyces cerevisiae [33]): 1.95 mg/L (≈ 2.11 µM)
- Activity (J774.A1): Non-Toxic
- Activity (HEK293): Non-Toxic

Compound: O=C(NNc1ccc(Cl)cc1)c1cnccn1
- MIC ([Candida] auris [16]): 7.8 mg/L (≈ 31.4 µM)
- MIC ([Candida] auris [17]): 15.6 mg/L (≈ 62.7 µM)
- MIC ([Candida] auris [18]): 3.9 mg/L (≈ 15.7 µM)
- MIC ([Candida] auris [19]): 1.95 mg/L (≈ 7.84 µM)
- MIC ([Candida] auris [20]): 31.3 mg/L (≈ 126 µM)
- MIC ([Candida] auris [21]): 7.8 mg/L (≈ 31.4 µM)
- MIC ([Candida] auris [22]): 15.6 mg/L (≈ 62.7 µM)
- MIC ([Candida] auris [23]): 7.8 mg/L (≈ 31.4 µM)
- MIC ([Candida] auris [24]): 7.8 mg/L (≈ 31.4 µM)
- MIC ([Candida] auris [25]): 3.9 mg/L (≈ 15.7 µM)
- MIC (Candida duobushaemulonii [26]): 1.95 mg/L (≈ 7.84 µM)
- MIC (Candida duobushaemulonii [27]): 1.95 mg/L (≈ 7.84 µM)
- MIC ([Candida] haemuloni [28]): 1.95 mg/L (≈ 7.84 µM)
- MIC (Candida duobushaemulonii [29]): 1.95 mg/L (≈ 7.84 µM)
- MIC ([Candida] haemuloni [30]): 3.9 mg/L (≈ 15.7 µM)
- MIC (Kodamaea ohmeri): 1.95 mg/L (≈ 7.84 µM)
- MIC (Pichia kudriavzevii [31]): 3.9 mg/L (≈ 15.7 µM)
- MIC (Clavispora lusitaniae): 3.9 mg/L (≈ 15.7 µM)
- MIC (Saccharomyces cerevisiae [32]): 3.9 mg/L (≈ 15.7 µM)
- MIC (Saccharomyces cerevisiae [33]): 3.9 mg/L (≈ 15.7 µM)
